{
  "source": "ChEMBL document CHEMBL2346506",
  "about": "“Cytotoxicity and modulation of cancer-related signaling by (Z)- and (E)-3,4,3',5'-tetramethoxystilbene isolated from Eugenia rigida” (J Nat Prod, 2013)",
  "key": {"[1]": {"test": "Inhibition of Hedgehog signaling pathway in human HeLa cells assessed as inhibition of PMA induced luciferase at 100 uM treated 30 mins before induction", "format": "cell-based", "method_in_brief": "(§1)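 Reporter assay in cells transfected with pathway luciferase plasmids. Cells plated at 0.015 × 10⁶ per well in 10% FBS, switched after 24 h to DMEM with 1% FBS, then transfected. 24 h after transfection, compound (final 40, 60, 80 or 100 μM) was added, followed 30 min later by inducer (IL-6, TGF-β, wnt3a or PMA). Luciferase was read 4 or 6 h after induction (6 h for Notch, Wnt, Hedgehog). Value is the IC50 or the lowest concentration giving maximal 50–60% inhibition; two independent experiments.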"}, "[2]": {"target": "Myc proto-oncogene protein (Homo sapiens) (UniProt P01106)", "sequence (P01106 whole entry)": "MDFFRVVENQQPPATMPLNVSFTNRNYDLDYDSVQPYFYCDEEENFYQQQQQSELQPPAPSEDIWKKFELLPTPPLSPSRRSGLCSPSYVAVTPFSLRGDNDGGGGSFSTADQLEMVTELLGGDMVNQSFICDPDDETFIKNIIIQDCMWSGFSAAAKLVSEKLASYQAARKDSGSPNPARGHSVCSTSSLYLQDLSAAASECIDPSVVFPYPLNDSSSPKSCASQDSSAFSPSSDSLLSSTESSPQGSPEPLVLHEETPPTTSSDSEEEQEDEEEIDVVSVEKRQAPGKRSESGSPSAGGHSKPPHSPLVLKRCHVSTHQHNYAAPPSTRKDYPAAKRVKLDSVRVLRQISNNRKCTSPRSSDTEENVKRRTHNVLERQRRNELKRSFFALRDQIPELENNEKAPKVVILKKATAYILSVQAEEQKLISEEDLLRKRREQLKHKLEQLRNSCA", "test": "Inhibition of Myc signaling pathway in human HeLa cells assessed as inhibition of PMA induced luciferase at 100 uM treated 30 mins before induction", "format": "cell-based", "method_in_brief": "as §1"}, "[3]": {"system": "HeLa", "test": "Inhibition of smad3/4 signaling pathway in human HeLa cells assessed as measured as lowest concentration required 50 to 60 % inhibition of TGF-beta induced luciferase treated 30 mins before induction", "format": "functional", "method_in_brief": "as §1"}, "[4]": {"test": "Inhibition of AP1 signaling pathway in human HeLa cells assessed as inhibition of PMA induced luciferase treated 30 mins before induction", "format": "cell-based", "method_in_brief": "as §1"}, "[5]": {"system": "SK-OV-3", "test": "Cytotoxicity against human SKOV3 cells assessed as growth inhibition measured at 100 uM after 48 hrs by […] assay", "format": "functional, cell-based"}, "[6]": {"test": "Inhibition of Ets signaling pathway in human HeLa cells assessed as inhibition of PMA induced luciferase at 100 uM treated 30 mins before induction", "format": "cell-based", "method_in_brief": "as §1"}, "[7]": {"test": "Inhibition of AP1 signaling pathway in human HeLa cells assessed as measured as lowest concentration required 50 to 60 % inhibition of PMA induced luciferase treated 30 mins before induction", "format": "cell-based", "method_in_brief": "as §1"}, "[8]": {"system": "SK-MEL", "test": "Cytotoxicity against human SK-MEL cells assessed as growth inhibition measured after 48 hrs by Neutral Red dye assay"}, "[9]": {"test": "Inhibition of Wnt signaling pathway in human HeLa cells assessed as measured as lowest concentration required 50 to 60 % inhibition of Wnt3a induced luciferase treated 30 mins before induction", "format": "cell-based", "method_in_brief": "as §1"}, "[10]": {"system": "Vero", "test": "Cytotoxicity against african green monkey Vero cells assessed as growth inhibition measured at 100 uM after 48 hrs by […] assay", "format": "cell-based", "conditions": "chlorocebus sabaeus"}, "[11]": {"test": "Inhibition of NFkappaB signaling pathway in human HeLa cells assessed as inhibition of PMA induced luciferase at 100 uM treated 30 mins before induction", "format": "cell-based", "method_in_brief": "as §1"}, "[12]": {"system": "KB", "test": "Cytotoxicity against human KB cells assessed as growth inhibition measured at 100 uM after 48 hrs by Neutral Red dye assay"}, "[13]": {"system": "HL-60", "test": "Cytotoxicity against human HL60 cells assessed as growth inhibition measured after 48 hrs by XTT assay", "format": "functional, cell-based", "conditions": "HL-60, 48 h"}, "[14]": {"test": "Inhibition of Wnt signaling pathway in human HeLa cells assessed as inhibition of Wnt3a induced luciferase treated 30 mins before induction", "format": "cell-based", "method_in_brief": "as §1"}, "[15]": {"system": "LLC-PK1", "test": "Cytotoxicity against pig LLC-PK1 cells assessed as growth inhibition measured at 100 uM after 48 hrs by […] assay", "format": "cell-based, Sus scrofa", "conditions": "llc-pk1, 48 h"}, "[16]": {"system": "HeLa", "test": "Cytotoxicity against human HeLa cells assessed as growth inhibition measured after 48 hrs by Neutral Red dye assay"}, "[17]": {"test": "Inhibition of E2F signaling pathway in human HeLa cells assessed as inhibition of PMA induced luciferase at 100 uM treated 30 mins before induction", "format": "cell-based", "method_in_brief": "as §1"}, "[18]": {"test": "Inhibition of Notch signaling pathway in human HeLa cells assessed as inhibition of PMA induced luciferase at 100 uM treated 30 mins before induction", "format": "cell-based", "method_in_brief": "as §1"}, "[19]": {"system": "HeLa", "test": "Inhibition of smad3/4 signaling pathway in human HeLa cells assessed as inhibition of TGF-beta induced luciferase treated 30 mins before induction", "format": "functional, cell-based", "method_in_brief": "as §1"}, "[20]": {"test": "Inhibition of NFkappaB signaling pathway in human HeLa cells assessed as inhibition of PMA induced luciferase treated 30 mins before induction", "format": "cell-based", "method_in_brief": "as §1"}, "[21]": {"target": "T1, Nitric oxide synthase, inducible (Mus musculus) (UniProt P29477)", "T1 sequence (whole entry)": "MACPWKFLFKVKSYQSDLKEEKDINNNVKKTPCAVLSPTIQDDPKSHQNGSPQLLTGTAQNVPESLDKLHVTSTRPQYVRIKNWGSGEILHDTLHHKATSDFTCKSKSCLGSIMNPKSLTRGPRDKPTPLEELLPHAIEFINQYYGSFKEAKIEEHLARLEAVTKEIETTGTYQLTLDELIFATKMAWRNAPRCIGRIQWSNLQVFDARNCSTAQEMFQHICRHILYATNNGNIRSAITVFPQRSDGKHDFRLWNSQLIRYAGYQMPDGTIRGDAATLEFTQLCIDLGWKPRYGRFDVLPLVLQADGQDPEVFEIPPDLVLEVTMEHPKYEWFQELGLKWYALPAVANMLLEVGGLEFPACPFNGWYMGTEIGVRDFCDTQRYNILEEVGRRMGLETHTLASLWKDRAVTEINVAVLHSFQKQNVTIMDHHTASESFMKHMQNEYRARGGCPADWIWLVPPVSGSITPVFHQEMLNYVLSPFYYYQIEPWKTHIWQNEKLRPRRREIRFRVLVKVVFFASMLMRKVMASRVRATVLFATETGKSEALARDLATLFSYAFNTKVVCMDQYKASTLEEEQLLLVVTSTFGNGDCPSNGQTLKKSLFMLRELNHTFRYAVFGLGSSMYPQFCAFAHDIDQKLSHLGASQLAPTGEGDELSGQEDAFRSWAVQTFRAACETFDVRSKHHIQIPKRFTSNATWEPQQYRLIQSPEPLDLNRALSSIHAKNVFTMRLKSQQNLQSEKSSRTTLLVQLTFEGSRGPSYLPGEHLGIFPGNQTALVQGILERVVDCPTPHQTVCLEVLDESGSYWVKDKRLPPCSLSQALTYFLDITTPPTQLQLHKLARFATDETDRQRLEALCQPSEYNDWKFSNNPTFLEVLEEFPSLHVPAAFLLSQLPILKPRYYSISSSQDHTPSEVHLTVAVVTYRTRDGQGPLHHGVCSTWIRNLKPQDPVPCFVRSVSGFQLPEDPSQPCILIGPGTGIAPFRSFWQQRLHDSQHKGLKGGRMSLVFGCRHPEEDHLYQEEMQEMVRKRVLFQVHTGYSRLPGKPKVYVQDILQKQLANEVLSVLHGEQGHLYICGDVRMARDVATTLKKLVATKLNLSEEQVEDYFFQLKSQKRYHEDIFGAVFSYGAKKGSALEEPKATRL", "test": "Inhibition of iNOS in LPS-induced mouse RAW264.7 cells assessed as inhibition of […] up to 33.3 uM measured after 24 hrs", "format": "cell-based", "method_in_brief": "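RAW 264.7 macrophages seeded at 50 000 per well and grown 24 h. Compound added 30 min before LPS (5 μg/mL), then cells incubated a further 24 h. Nitrite in the supernatant measured with Griess reagent relative to vehicle control. Parthenolide served as positive control; cytotoxicity checked in parallel.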"}, "[22]": {"system": "HeLa", "test": "Inhibition of Stat3 signaling pathway in human HeLa cells assessed as inhibition of IL-6 induced luciferase at 100 uM treated 30 mins before induction", "format": "functional", "method_in_brief": "as §1"}, "[23]": {"target": "Forkhead box protein O1 (Homo sapiens) (UniProt Q12778)", "sequence (Q12778 whole entry)": "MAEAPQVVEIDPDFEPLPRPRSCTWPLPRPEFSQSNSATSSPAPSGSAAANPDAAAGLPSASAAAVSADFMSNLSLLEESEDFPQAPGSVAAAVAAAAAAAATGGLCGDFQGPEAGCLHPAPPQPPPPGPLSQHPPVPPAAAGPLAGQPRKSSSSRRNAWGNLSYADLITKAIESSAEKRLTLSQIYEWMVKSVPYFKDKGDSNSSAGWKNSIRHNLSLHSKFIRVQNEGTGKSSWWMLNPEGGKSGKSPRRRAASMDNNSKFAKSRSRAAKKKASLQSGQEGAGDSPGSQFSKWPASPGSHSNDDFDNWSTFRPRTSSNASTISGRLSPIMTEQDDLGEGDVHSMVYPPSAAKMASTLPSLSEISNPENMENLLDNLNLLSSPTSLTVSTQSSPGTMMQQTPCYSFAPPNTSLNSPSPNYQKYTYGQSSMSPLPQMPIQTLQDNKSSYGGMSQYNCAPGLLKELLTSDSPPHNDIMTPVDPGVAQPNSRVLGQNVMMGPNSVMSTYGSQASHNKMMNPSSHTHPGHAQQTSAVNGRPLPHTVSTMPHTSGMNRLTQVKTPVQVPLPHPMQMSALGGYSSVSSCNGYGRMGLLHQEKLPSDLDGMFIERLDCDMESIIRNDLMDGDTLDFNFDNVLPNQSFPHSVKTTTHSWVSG", "test": "Inhibition of FoxO signaling pathway in human HeLa cells assessed as inhibition of luciferase at 100 uM […]", "format": "cell-based"}, "[24]": {"system": "HL-60", "test": "Inhibition of PMA induced ROS generation in human HL60 cells assessed as inhibition of ROA mediated oxidation of DCFH", "format": "functional, cell-based", "method_in_brief": "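HL-60 cells (0.8 × 10⁶/mL) in RPMI-1640 with 10% FBS were pretreated 30 min with compound (0.4–100 μM). PMA (100 ng/mL) was then added for 30 min, followed by DCFH-DA (5 μg/mL) for 15 min. DCF fluorescence read at Ex 485 / Em 530 nm and compared with vehicle control. Trolox served as positive control.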"}, "[25]": {"system": "BT-549", "test": "Cytotoxicity against human BT549 cells assessed as growth inhibition measured at 100 uM after 48 hrs by Neutral Red dye assay"}},
  "note": "Calls of active or inactive are those of the source. The calls are words filed in the database; no cut-off is given here.",
  "data": [
    {"smiles": "COc1cc(/C=C/c2ccc(OC)c(OC)c2)cc(OC)c1", "note": "[(E)-3,4,3',5'-TETRAMETHOXYSTILBENE]", "values": [
      {"measurement": "inhibition", "setting": "[1]", "result": "< 40", "unit": "%"},
      {"measurement": "inhibition", "setting": "[2]", "result": "< 40", "unit": "%"},
      {"measurement": "MED", "setting": "[3]", "result": 77, "unit": "µM"},
      {"measurement": "IC50", "setting": "[4]", "result": 80, "unit": "µM"},
      {"measurement": "growth inhibition (GI)", "setting": "[5]", "result": "inactive"},
      {"measurement": "inhibition", "setting": "[6]", "result": "< 40", "unit": "%"},
      {"measurement": "MED", "setting": "[7]", "result": 100, "unit": "µM"},
      {"measurement": "IC50", "setting": "[8]", "result": 60, "unit": "µM"},
      {"measurement": "MED", "setting": "[9]", "result": 80, "unit": "µM"},
      {"measurement": "growth inhibition (GI)", "setting": "[10]", "result": "Not Active"},
      {"measurement": "inhibition", "setting": "[11]", "result": "< 40", "unit": "%"},
      {"measurement": "growth inhibition (GI)", "setting": "[12]", "result": "inactive"},
      {"measurement": "IC50", "setting": "[13]", "result": 33.3, "unit": "µM"},
      {"measurement": "IC50", "setting": "[14]", "result": 80, "unit": "µM"},
      {"measurement": "growth inhibition (GI)", "setting": "[15]", "result": "Not Active"},
      {"measurement": "IC50", "setting": "[16]", "result": 8, "unit": "µM"},
      {"measurement": "inhibition", "setting": "[17]", "result": "< 40", "unit": "%"},
      {"measurement": "inhibition", "setting": "[18]", "result": "< 40", "unit": "%"},
      {"measurement": "IC50", "setting": "[19]", "result": 100, "unit": "µM"},
      {"measurement": "IC50", "setting": "[20]", "result": 90, "unit": "µM"},
      {"measurement": "inhibition", "setting": "[21]", "result": "inactive"},
      {"measurement": "inhibition at 100 µM", "setting": "[22]", "result": "< 40", "unit": "%"},
      {"measurement": "inhibition", "setting": "[23]", "result": "< 40", "unit": "%"},
      {"measurement": "IC50", "setting": "[24]", "result": 33.3, "unit": "µM"},
      {"measurement": "growth inhibition (GI)", "setting": "[25]", "result": "inactive"}
    ]}
  ]
}
